KCC2 mod – modulates chloride dependent transport by human KCC2. Q9H2X9. KCC2 cells, thallium flux FluoZin-2 fluorescence. B-score of Tl+ flux slope (higher = more flux/activation; lower = inhibition) at 10 µM. actives 2.2% (n = 190,000). AID 1456;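 active means thallium flux slope and its plate-corrected score both differing from the plate sample mean at a set confidence after two filtering rounds, in either direction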;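 further: slope of fluorescence scaled to starting intensity during 10 to 20 s after thallium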
Target sequence (Q9H2X9 whole entry, looked up): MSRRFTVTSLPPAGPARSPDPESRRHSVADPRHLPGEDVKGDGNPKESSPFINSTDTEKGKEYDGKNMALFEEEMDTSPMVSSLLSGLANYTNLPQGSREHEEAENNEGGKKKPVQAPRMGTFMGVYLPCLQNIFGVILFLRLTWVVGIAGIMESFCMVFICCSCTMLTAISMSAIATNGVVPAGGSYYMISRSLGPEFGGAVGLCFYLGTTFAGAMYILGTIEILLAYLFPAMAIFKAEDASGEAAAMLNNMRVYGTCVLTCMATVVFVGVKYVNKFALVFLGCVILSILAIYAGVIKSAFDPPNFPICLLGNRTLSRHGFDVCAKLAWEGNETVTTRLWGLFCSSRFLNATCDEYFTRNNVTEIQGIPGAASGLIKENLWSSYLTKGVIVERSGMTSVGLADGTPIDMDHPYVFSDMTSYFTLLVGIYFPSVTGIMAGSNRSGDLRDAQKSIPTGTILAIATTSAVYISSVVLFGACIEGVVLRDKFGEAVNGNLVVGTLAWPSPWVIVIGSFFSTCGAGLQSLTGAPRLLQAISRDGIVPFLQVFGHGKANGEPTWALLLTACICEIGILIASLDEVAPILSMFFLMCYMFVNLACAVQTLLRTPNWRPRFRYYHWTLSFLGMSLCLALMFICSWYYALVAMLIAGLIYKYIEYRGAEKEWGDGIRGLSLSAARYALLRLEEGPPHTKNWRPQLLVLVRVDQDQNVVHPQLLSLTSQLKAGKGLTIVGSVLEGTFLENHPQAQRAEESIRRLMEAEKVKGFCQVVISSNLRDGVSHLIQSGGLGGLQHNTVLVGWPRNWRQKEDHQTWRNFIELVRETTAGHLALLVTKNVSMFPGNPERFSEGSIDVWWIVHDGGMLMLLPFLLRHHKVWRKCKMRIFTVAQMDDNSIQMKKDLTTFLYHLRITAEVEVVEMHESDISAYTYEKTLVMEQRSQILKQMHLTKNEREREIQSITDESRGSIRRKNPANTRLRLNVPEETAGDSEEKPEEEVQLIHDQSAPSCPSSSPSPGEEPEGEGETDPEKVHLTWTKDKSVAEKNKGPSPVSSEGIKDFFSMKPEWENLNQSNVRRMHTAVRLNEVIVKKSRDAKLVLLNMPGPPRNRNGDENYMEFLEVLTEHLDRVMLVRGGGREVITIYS
WT yeast gro inh – growth inhibition of WT yeast, mitochondrial fusion screen | mitochondrial fusion phenotypic screen, WT strain | inhibition, % at 10 µM | actives 2.1% (n = 190,000) | AID 1362; in the data active means inhibition above about 58%; tested in S. cerevisiae
Yeast growth inh – yeast BB579 growth reduction in restrictive medium; S. cerevisiae BB579 growth, OD615, 48 h; inhibition, % at 10 µM; actives 0.51% (n = 140,000);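 active means inhibition above a set limit, 3 SD over the mean compound inhibition, cut at about 44% in these data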
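Test system: Saccharomyces cerevisiae DeaD strain BB579, replicative lifespan model yeast | Buffer or medium: Restrictive CSMM-D medium | Doses: One dose, 10 µM compound with 0.25% DMSO | Incubation: 48 h exposure, 30 °C | Detection: Culture absorbance at 615 nm | Control set: Amphotericin B at 10 µg/mL as positive control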
RAM inhibit – blocks the yeast RAM network; S. cerevisiae dse1pr::URA3 reporter, 5-FOA growth OD615, 2 d; analog-sensitive cbk1-as2 kinase mutant strain; inhibition, % at 50 µM; actives 1.8% (n = 190,000);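 active means inhibition above a set limit, 3 SD over mean compound inhibition, cut at about 8.4% in these data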;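 further: 0% = DMSO-only wells with no growth and 100% = 10 µM 1-NA-PP1 full growth; inhibition rescues growth on 5-FOA so higher OD means more RAM inhibition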
Yeast life ext – yeast lifespan extension; AID 775; inhibition of the nicotinamide effect, % at 10 µM; actives 0.68% (n = 130,000); S. cerevisiae growth with nicotinamide, OD615; deaD strain in restrictive glucose medium;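 active means inhibition above a set limit, placed 3 SD over the median of all compounds, cut at about 26% in these data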;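 further: 0% = nicotinamide-treated wells and 100% = cells grown without nicotinamide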
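Assay system: engineered S. cerevisiae DeaD replicative-lifespan strain, galactose-grown log-phase cells; Buffer or medium: CSMM-D glucose medium, restrictive; Probe or stimulus: nicotinamide 1.5 mM; Compound: single dose 10 µM compound, 0.25% DMSO; Schedule: 4 h preincubation then 48 h treatment at 30 °C; Technique: OD615 measurement.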
KCC2 sec1 – confirmation of human KCC2 transport modulators; shares compounds with KCC2 mod; HEK293-KCC2, thallium flux, FluoZin2 fluorescence; stronger effect = higher value; normalised thallium flux (F/F0 slope) at 10 µM; actives 15% (n = 3,700); AID 1713;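 active means thallium flux slope above the same plate's solvent-only control mean plus 3 SD; inconclusive means the two replicate wells disagree; inactive means no significant difference from solvent-only control wells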
KCC2 bumet counter – thallium flux despite bumetanide block in KCC2 cells, secondary assay 3; shares compounds with KCC2 mod; HEK293-KCC2 + bumetanide/ouabain, thallium flux FluoZin2; stronger effect = higher value; normalized thallium flux at 10 µM; actives 49% (n = 3,700);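 active means thallium entry rate above the same plate's blocked-transporter control wells by more than 3 SD; inconclusive means the two repeat wells disagree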;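 further: raw slope of fluorescence over initial fluorescence between 10 and 20 s after thallium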
KCC2 secondary2 – KCC2 (human) modulation, second secondary assay | HEK293-KCC2, thallium flux FluoZin2 fluorescence; actives lie on both sides; F/F0 rise rate, 10–20 s post-thallium | shares compounds with KCC2 mod | normalized thallium flux at 10 µM | AID 1715 | actives 23% (n = 3,700);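 active means thallium flux slope more than 3 SD above or below the plate's solvent-only control mean, mostly below; inconclusive means the two repeat wells disagreed; inactive means no significant shift from solvent-only controls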;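 further: raw slope with 0.1% DMSO as baseline and bumetanide as block control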
HEK293 Tl flux – parental HEK flux effect, counter-screen. AID 1716. shares compounds with KCC2 mod. actives 46% (n = 3,700). thallium flux rate (normalised fluorescence) at 10 µM. HEK293 parental cells, thallium flux FluoZin2, ouabain; baseline-ratio fluorescence slope, 10–20 s after thallium;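 active means thallium flux rate significantly above the same plate's solvent-only control wells, beyond their mean plus 3 SD; inconclusive means the two replicate wells gave conflicting results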
KCC2 retest ouab – KCC2 (human) modulation, ouabain retest | shares compounds with KCC2 mod | HEK293-KCC2, thallium flux FluoZin2 fluorescence; bidirectional: low = inhibitor, high = activator | raw Tl+ flux slope (below DMSO = inhibition, above = activation) at 10 µM | actives 48% (n = 3,700) | AID 1717;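 active means thallium flux slope beyond 3 SD from same-plate DMSO control mean in most replicates, usually higher, sometimes lower; inconclusive means repeat tests gave conflicting results; inactive means no significant difference from controls in most replicates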;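 further: slope of initial-normalized fluorescence between seconds 10 and 20 after thallium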
HEK counter2 – acts in parental HEK cells, second KCC2 counter-screen; shares compounds with KCC2 mod; HEK293 parental, thallium flux FluoZin-2 fluorescence slope; thallium flux slope at 10 µM; actives 33% (n = 3,700);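 active means thallium flux slope above the same plate's solvent-control mean plus 3 SD in both duplicate wells; inconclusive means duplicate wells that disagreed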;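 further: run without ouabain in cells lacking the KCC2 cotransporter; slope of fluorescence scaled to its starting value between 10 and 20 s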
Active calls of the source: *; ? = inconclusive; . = no result given. Sampled rows, rich in hits. Any-hit rate of the full collection: about 5.5%.

SMILES | KCC2 mod | WT yeast gro inh | Yeast growth inh | RAM inhibit | Yeast life ext | KCC2 sec1 | KCC2 bumet counter | KCC2 secondary2 | HEK293 Tl flux | KCC2 retest ouab | HEK counter2
COC(=O)C(Cc1ccccc1)NC(=S)NC(=O)c1ccccc1 (stereo not drawn) | 2.2 | 7 | . | 2 | . | . | . | . | . | . | .
C=CCn1c(CCNC(=O)c2ccccc2F)nnc1SCC(=O)Nc1nc2ccccc2s1 | . | 1 | -43 | 2 | -9 | 0.016 | 0.0043 | 0.025* | 0.0064 | 0.014 | 0.0086
C=C(C)CSc1nc2ccccc2[nH]1 | -0.049 | -10 | -24 | 0 | 6 | . | . | . | . | . | .
COC(=O)c1cc(NC(=O)CN(c2ccccc2OC)S(=O)(=O)c2ccccc2)ccc1Cl | -2 | 23 | -28 | 1 | -7 | . | . | . | . | . | .
Cc1ccc(S(=O)(=O)NC(=O)Nc2cc(C)ccc2F)cc1 | -11* | 4 | -30 | 1 | -19 | 0.016 | ? | 0.029 | ? | 0.017 | 0.011
C/C(=N\NC(=S)NCc1ccccc1)c1ccccc1 | 7.8* | 62* | -21 | 0 | -2 | 0.01 | 0.043* | 0.031 | 0.015* | 0.07* | 0.011
Cc1ccc2nc(-c3ccc(N4C(=N)SC5CS(=O)(=O)CC54)cc3)sc2c1 (stereo not drawn) | 0.5 | -8 | -19 | 1 | -6 | . | . | . | . | . | .
O=S(=O)(Nc1cc(Sc2cccc3cccnc23)c(O)c2ccccc12)c1ccccc1 | 48* | 47 | -4 | 8 | 10 | 0.035* | 0.08* | 0.044* | 0.049* | 0.058* | 0.015*
Cc1noc(/C=C/N(C)C)c1S(=O)(=O)N(C)CC(=O)NC1CCCCC1 | -7.1* | 14 | -23 | 2 | -15 | 0.01 | 0.0072 | 0.03 | ? | ? | 0.01
COC(=O)CSc1ccnc2cc(Cl)ccc12 | -3.2* | . | . | . | . | 0.0096 | ? | 0.034 | 0.0034 | 0.018 | 0.012
CC(=O)Nc1ccc(C(=O)OCc2ccc(Cl)cc2)cc1 | -0.59 | -9 | -24 | 4 | -21 | . | . | . | . | . | .
O=C(NC1CCCC1)c1sc(=S)n2c1[nH]c(=O)c1ccccc12 | 24* | 10 | -20 | 7 | -18 | 0.015* | 0.052* | 0.03 | 0.024* | 0.045* | 0.014*
COc1cccc(-n2c(=O)c3cc(OC)c(OC)cc3n(CC(=O)Nc3cc(C)[nH]n3)c2=O)c1 | -0.17 | 0 | -11 | 3 | -1 | . | . | . | . | . | .
COC(=O)Cc1ccc(NC(=S)NCc2cccc(OC)c2)cc1 | 0.083 | -6 | . | 1 | . | . | . | . | . | . | .
Cc1cc(C)c2cc(C#N)c(N3CCCC3)nc2c1 | 8.7* | 8 | -40 | 1 | -27 | 0.011 | 0.0059 | 0.036 | 0.007 | 0.026 | 0.01
Cc1nnn(-c2nonc2N)c1C(=O)N/N=C/c1ccccc1O | 1.1 | 5 | 3 | 2 | 0 | . | . | . | . | . | .
O=C(Cn1nc2sc3ccccc3n2c(=O)c1=O)c1ccc(Cl)cc1 | 0.82 | . | . | . | . | . | . | . | . | . | .
COC(=O)C1C(O)=C(C(C)=Nc2cccc3ccccc23)C(=O)CC1(C)C (stereo not drawn) | -0.23 | . | . | . | . | . | . | . | . | . | .
COc1ccc(Cl)cc1C(=O)NNC(=O)C1COc2ccccc2O1 (stereo not drawn) | 39* | -1 | . | 0 | . | 0.0099 | 0.054* | 0.033 | 0.017* | 0.043* | 0.012*
COc1ccc(-n2nc(N)c(C(N)=O)n2)cc1 | 0.68 | 15 | . | 0 | . | . | . | . | . | . | .
CN(CC(=O)Nn1cnnc1)S(=O)(=O)c1ccccc1 | . | -20 | -27 | 0 | 4 | . | . | . | . | . | .
COc1ccc(-c2csc(NC(=S)NC(=O)c3ccco3)n2)cc1 | . | 0 | . | 1 | . | 0.0071 | 0.016* | 0.043* | 0.024* | 0.028* | 0.023*
Cc1ccsc1/C=N/NC(=O)c1ccc([N+](=O)[O-])cc1 | 3.6* | 6 | . | 1 | . | 0.015 | 0.016* | 0.029 | 0.011* | 0.019 | 0.013*
Cc1[nH]n(C(N)=S)c(=O)c1N=Nc1ccc2ccccc2c1 | 32* | 66* | . | 1 | . | 0.0059 | 0.088* | ? | 0.027* | 0.036* | 0.019*
O=C(NC(=S)Nc1ccc(CN2CCOCC2)cc1)c1ccc([N+](=O)[O-])cc1 | 4.6* | -4 | -38 | 1 | 10 | 0.0072 | 0.0097* | 0.035 | 0.012* | 0.022 | 0.013*
SMILES | KCC2 mod | WT yeast gro inh | Yeast growth inh | RAM inhibit | Yeast life ext | KCC2 sec1 | KCC2 bumet counter | KCC2 secondary2 | HEK293 Tl flux | KCC2 retest ouab | HEK counter2
COc1cc2c(cc1OC)C(C)N(C(=S)NC(=O)c1ccccc1)CC2 (stereo not drawn) | 21* | -8 | . | -1 | . | ? | 0.062* | 0.043* | 0.041* | 0.049* | 0.029*
CNc1oc(Cc2cccc3ccccc23)nc1C#N | . | 0 | -50 | 1 | -9 | 0.011 | 0.0082* | ? | 0.0079 | 0.014* | ?
Cc1cccc(N=Nc2ccc(O)c3ncccc23)c1 | 15* | 65* | 91* | 5 | -2 | 0.01 | 0.034* | 0.03 | 0.033* | 0.049* | 0.012*
CC(C)/C=C1\CC/C(=C\c2cccnc2)C1=O | -4.1* | -2 | . | 1 | . | 0.009 | 0.0054 | 0.033 | 0.004 | 0.018 | 0.011
CNC(=O)C1CC(=O)N(Cc2ccccc2)C(=Nc2ccc(OC)cc2)S1 (stereo not drawn) | . | 42 | -5 | 2 | 14 | ? | 0.0045 | 0.029 | 0.0075 | 0.019 | 0.01
O=C(O)CNc1nc(-c2ccccc2)nc2c1oc1ccccc12 | . | . | . | . | . | 0.0066 | 0.0053 | 0.029 | 0.0077 | 0.019 | 0.01
Cc1cc(C[n+]2cc(Br)ccc2N)c2ncccc2c1 | -1.6 | . | . | . | . | . | . | . | . | . | .
CC1CCN(CCCn2c(=S)[nH]c3c(sc4ccccc43)c2=O)CC1 | 20* | -13 | . | 1 | . | 0.0064 | 0.015* | 0.036 | 0.016* | 0.026* | 0.018*
CCOc1ccc(CC(=O)C2C(=O)CC(C)(C)CC2=O)cc1OCC | -0.55 | 3 | -40 | 1 | 14 | . | . | . | . | . | .
C=CCNC(=S)NC(=O)c1csc([N+](=O)[O-])c1 | 5.9* | . | . | . | . | 0.0092 | 0.02* | 0.03 | 0.0097* | ? | 0.0097
CC(C)OCC(O)Cn1c(N2CCCC2)nc2c1c(=O)[nH]c(=O)n2C (stereo not drawn) | . | 11 | 12 | 0 | -2 | . | . | . | . | . | .
CC(C)Cn1c(-c2ccc(Br)cc2)c[nH]c1=S | 22* | 41 | . | 1 | . | 0.0067 | 0.028* | ? | 0.025* | 0.029* | 0.025*

Bioassay records deposited in PubChem BioAssay by several laboratories.
